According to ChEMBL document CHEMBL1139440, “Chemical function based pharmacophore generation of endothelin-A selective receptor antagonists” (J Med Chem, 2004):
Square brackets hold non-standard residues; d marks the D form. Peptide text beside a SMILES is read from it. * marks the point of attachment. Cbz = O=C(OCc1ccccc1)*

biological target: T1, Endothelin receptor type B (Homo sapiens, UniProt P24530); experiment: Inhibitory concentration against Endothelin B receptor; conditions: not given
T1 sequence (P24530 whole entry): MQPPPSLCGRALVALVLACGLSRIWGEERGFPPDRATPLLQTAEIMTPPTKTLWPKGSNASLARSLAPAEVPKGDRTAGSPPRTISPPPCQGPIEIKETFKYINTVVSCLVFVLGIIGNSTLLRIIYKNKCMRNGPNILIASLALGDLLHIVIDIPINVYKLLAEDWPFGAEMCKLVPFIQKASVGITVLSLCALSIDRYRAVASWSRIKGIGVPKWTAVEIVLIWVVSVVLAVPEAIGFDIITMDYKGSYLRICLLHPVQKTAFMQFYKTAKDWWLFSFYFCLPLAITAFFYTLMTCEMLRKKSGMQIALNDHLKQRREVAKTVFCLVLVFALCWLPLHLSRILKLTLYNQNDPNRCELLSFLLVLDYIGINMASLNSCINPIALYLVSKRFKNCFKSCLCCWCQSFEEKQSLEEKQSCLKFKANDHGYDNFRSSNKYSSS

IC50 [nM]	SMILES
260	COc1ccc(C(=O)/C(Cc2cccc(OC)c2)=C(\C(=O)O)c2ccc3c(c2)OCO3)cc1
400	CCCCC1=C(C(=O)O)[C@@H](c2ccc3c(c2)OCO3)Oc2ccc(OC(C)C)cc21
5100	CCCCN(CCCC)C(=O)CN1C[C@H](c2ccc3c(c2)OCO3)[C@@H](CC(=O)O)[C@@H]1c1ccc(OC)cc1

biological target: T2, Endothelin-1 receptor (Homo sapiens, UniProt P25101); experiment: Inhibition of [125]ET-1 binding to human Endothelin A receptor expressed in vero cells; format: cell-based; conditions: not given
T2 sequence (P25101 whole entry): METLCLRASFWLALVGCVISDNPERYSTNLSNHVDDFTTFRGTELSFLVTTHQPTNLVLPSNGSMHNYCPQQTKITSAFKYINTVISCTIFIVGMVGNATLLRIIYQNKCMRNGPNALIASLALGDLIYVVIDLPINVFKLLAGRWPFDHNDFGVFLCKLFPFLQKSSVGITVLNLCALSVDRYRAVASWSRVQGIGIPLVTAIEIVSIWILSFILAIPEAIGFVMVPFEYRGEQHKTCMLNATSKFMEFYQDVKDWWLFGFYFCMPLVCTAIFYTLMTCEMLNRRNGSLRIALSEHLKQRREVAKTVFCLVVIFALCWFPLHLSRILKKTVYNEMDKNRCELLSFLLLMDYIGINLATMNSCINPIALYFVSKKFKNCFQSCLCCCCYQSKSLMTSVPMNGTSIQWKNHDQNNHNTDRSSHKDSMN
Summary of the method: (§1)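 Vero (green monkey renal) cells grown as monolayers at 37 °C in MEM with 10% FBS, nonessential amino acids and penicillin/streptomycin under 5% CO2. Whole-cell binding was done in triplicate (2 × 10^5 cells/well) in HEPES-buffered saline at pH 7.4 with 50 pM [125I]ET-1 for 1 h. Nonspecific binding was defined with 500 nM ET-1. Compounds were tested at ca. 10^-10–10^-4 M. Bound radioactivity was collected by filtration and counted.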

IC50 [nM]	SMILES
220	CC(C)C(NC(=O)OCc1ccccc1)C(=O)NC(Cc1ccc(O)cc1)C(=O)O (stereo not drawn) (Cbz-Val-Tyr-OH; configuration not given here)
6200	COC(=O)c1cc(S(=O)(=O)Nc2cccc(-c3cnco3)c2)oc1C

biological target: T3, Endothelin-1 receptor (Rattus norvegicus, UniProt P26684); experiment: Ability to displace [125I]ET1 from the rat endothelin A receptor expressed in rat aorta smooth muscle cells.; format: cell-based; conditions: not given
T3 sequence (P26684 whole entry): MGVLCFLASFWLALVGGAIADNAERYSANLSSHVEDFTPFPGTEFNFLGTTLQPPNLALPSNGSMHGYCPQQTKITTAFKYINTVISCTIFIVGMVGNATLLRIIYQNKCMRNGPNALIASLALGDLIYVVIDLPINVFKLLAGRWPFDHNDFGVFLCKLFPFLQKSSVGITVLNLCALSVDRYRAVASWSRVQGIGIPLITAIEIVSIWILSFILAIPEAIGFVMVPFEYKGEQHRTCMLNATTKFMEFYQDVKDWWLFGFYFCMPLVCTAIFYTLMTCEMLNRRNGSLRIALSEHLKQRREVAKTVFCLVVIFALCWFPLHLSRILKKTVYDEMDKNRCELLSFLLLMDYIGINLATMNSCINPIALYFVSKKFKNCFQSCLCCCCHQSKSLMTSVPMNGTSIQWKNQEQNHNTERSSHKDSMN

IC50 [nM]	SMILES
500	COc1cccc(C(=O)/C(Cc2ccccc2)=C(\C(=O)O)c2ccc3c(c2)OCO3)c1
3.5	COc1cc(/C(C(=O)O)=C(\CC2CCCCC2)C(=O)c2ccc3c(c2)OCCO3)cc2c1OCO2
1.8	COc1ccc(C/C(C(=O)c2ccc(OC)cc2)=C(/C(=O)O)c2ccc3c(c2)OCO3)cc1
11	COc1ccc(C(=O)/C(Cc2ccccc2)=C(\C(=O)O)c2ccc3c(c2)OCO3)cc1OC
96	CCOc1ccc2c(c1)[C@@H](c1ccc(OC)cc1)N(CC(=O)O)[C@@H]2c1ccc2c(c1)OCO2
0.78	C/C=C/CC[C@H]1[C@H](C(=O)O)[C@@H](c2ccc3c(c2)OCO3)CN1CC(=O)N(CCCC)CCCC
6.7	COc1ccc(C(=O)/C(Cc2ccccc2)=C(\C(=O)O)c2cc(OC)c3c(c2)OCO3)cc1
5.4	CCOc1ccc2c(c1)[C@@H](c1ccc(OC)cc1OCC(=O)O)N(CC(=O)O)[C@@H]2c1ccc2c(c1)OCO2
0.05	COC(=O)CCCCOc1cc(C/C(C(=O)c2ccc(OC)cc2)=C(/C(=O)O)c2ccc3c(c2)OCO3)cc(OC)c1OC
110	COc1ccc(C(=O)/C(Cc2ccc(Cl)cc2)=C(\C(=O)O)c2ccc3c(c2)OCO3)cc1
630	CCc1ccc(C(=O)/C(Cc2ccccc2)=C(\C(=O)O)c2ccc3c(c2)OCO3)cc1
200	COc1ccc(C(=O)/C(Cc2ccc(-c3ccccc3)cc2)=C(\C(=O)O)c2ccc3c(c2)OCO3)cc1
0.5	CCCCN(CCCC)C(=O)CN1C[C@H](c2ccc3c(c2)OCO3)[C@@H](CC(=O)O)[C@@H]1c1ccc(OC)cc1

Second part, the molecule before the results:

SMILES	IC50 [nM]
COc1ccc([C@@H]2[C@@H](CC(=O)O)[C@H](c3ccc4c(c3)OCO4)CN2CC(N)=O)cc1	2030
COC1=C(C(=O)O)[C@H](c2ccc3c(c2)OCO3)Oc2ccc(OC(C)C)cc21	5.2
COc1ccc(C(=O)/C(Cc2cccc(OC)c2)=C(\C(=O)O)c2ccc3c(c2)OCO3)cc1	3
COc1ccc(C(=O)/C(Cc2cccc3ccccc23)=C(\C(=O)O)c2ccc3c(c2)OCO3)cc1	14
COc1ccc([C@H]2[C@H](C(=O)O)[C@@H](c3ccc4c(c3)OCO4)CN2CC(=O)NC(c2ccccc2)C(C)C)cc1 (stereo partly drawn)	0.7
CCCNC(=O)CN1C[C@@H](c2ccc3c(c2)OCO3)[C@H](C(=O)O)[C@H]1c1ccc(OC)cc1	45.3
COc1ccc(C(=O)/C(Cc2cc(OC)c(OC)c(OC)c2)=C(\C(=O)O)c2cc(OC)c3c(c2)OCO3)cc1	0.5
COc1ccc([C@H]2[C@H](C(=O)O)[C@@H](c3ccc4c(c3)OCO4)CN2CC(=O)NC(Cc2ccccc2)c2ccccc2)cc1 (stereo partly drawn)	3.9
CCCCC1=C(C(=O)O)C(c2ccc3c(c2)OCO3)Oc2ccc(OC(C)C)cc21 (stereo not drawn)	410
CCOc1cc(C/C(C(=O)c2ccc(OC)cc2)=C(/C(=O)O)c2ccc3c(c2)OCO3)cc(OCC)c1OCC	0.12
CCCCN(CCCC)C(=O)CN1C[C@H](c2ccc3c(c2)OCO3)[C@@H](C(=O)O)[C@@H]1CCCCC(C)C	0.29
COc1ccc([C@H]2[C@H](C(=O)O)[C@@H](c3ccc4c(c3)OCO4)CN2CC(=O)Nc2cccc(C)c2C)cc1	16

biological target: T4, Endothelin-1 receptor (Homo sapiens) (UniProt P25101); experiment: Inhibition of [125]ET-1 binding to human ETA receptor expressed in vero cells at 10E-4 M concentration; format: cell-based; conditions: not given; summary of the method: as §1
T4 sequence (whole entry): T2 sequence (P25101 whole entry)

inhibition [%]	SMILES
60	COc1ccc(NC(=O)CC(CC(=O)O)c2cc(OC)c(OC)c(OC)c2)cc1 (stereo not drawn)
77	CCOc1cc(N2CCOCC2)c(OCC)cc1NS(=O)(=O)c1ccc(OC)cc1

biological target: T4, Endothelin-1 receptor (Homo sapiens); conditions: Vero

IC50 [nM]	SMILES
25	CC(C)C[C@@H]1NC(=O)[C@@H](C(C)C)NC(=O)[C@@H]2CCCN2C(=O)[C@@H](CC(=O)O)NC(=O)[C@@H](Cc2c[nH]c3ccccc23)NC1=O (cyclo(L[dW][dD]P[dV]))
